The campaign covered roughly 220,000 compounds. About 440 (0.2%) were called active.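 How the source made its calls: active means inhibition above the campaign mean of all tested compounds plus 3 SD (cut at about 14% in these data); inactive means the rest.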 This excerpt belongs to a sample that is enriched for actives.
target: Serine hydrolase RBBP9 (Homo sapiens) (UniProt O75884); test: blockers of RBBP9 serine hydrolase labeling – biochemical, fluorescence polarization, FP-Rh probe, HTS, primary screen (AID 1515); conditions: recombinant RBBP9, FP-Rh probe fluorescence polarization; at 7.94 µM; active compounds read high;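 further: plate controls were DMSO wells with RBBP9 for no effect and wells lacking RBBP9 protein for full effect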
Summary of the method: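 System: RBBP9 protein | Quantity: 2.5 µM RBBP9 dispensing solution, before mixing | Reagent: FP-Rh probe, 375 nM dispensing solution | Timing: Enzyme-compound preincubation 30 min, then probe labeling 45 min, 25 °C | Measured by: Fluorescence polarization | Read-out: % inhibition | Replication: One well per compound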

Chain of Serine hydrolase RBBP9 (Homo sapiens) (O75884 whole entry, looked up): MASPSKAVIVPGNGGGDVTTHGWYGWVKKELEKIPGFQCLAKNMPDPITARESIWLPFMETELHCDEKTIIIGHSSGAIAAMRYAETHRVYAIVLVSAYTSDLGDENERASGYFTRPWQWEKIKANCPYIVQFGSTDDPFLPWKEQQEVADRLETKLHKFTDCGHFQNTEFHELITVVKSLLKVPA

inhibition, active:
CC1=NOC(=O)/C1=C\c1ccccc1 15.4%
CCC(=O)c1ccc(OCC(O)CN2CCN(c3cccc(C(F)(F)F)c3)CC2)cc1 (centres undefined) 17.3%
CCOc1ccc2[nH]c(=O)c(C(c3nnnn3CCOC)N3CCOCC3)cc2c1 (centres undefined) 15.5%
Cc1ccnc(-n2sc3ccccc3c2=O)n1 43.2%
COc1cc(/C=N/NC(=O)Nc2ccccc2)ccc1OCCOc1ccccc1C 65.1%
C/C(=N/Nc1nc(-c2ccccc2)c(CC(=O)O)s1)c1ccccc1 17%
COc1ccc(N2C(=O)C3CCCN3C2c2cc(OC)c(OC)cc2OC)cc1 (centres undefined) 14.8%
Cc1cc(F)ccc1S(=O)(=O)N1CCCOC1CNC(=O)C(=O)NCCC1=CCCCC1 (centres undefined) 44.9%

inhibition, inactive:
Cc1ccc(OCC(=O)N2CCN(C(=O)c3cccnc3)CC2)cc1 -7.21%
COc1cc2c(cc1OC)CC1(CCCCC1)N=C2 -7.64%
CN1CCNC(=O)C1CC(=O)N1CC=C(c2ccc(F)cc2)CC1 (centres undefined) 1.72%
CCOc1ccc2nc(NCCNC(=O)C(C)(C)C)c(C)cc2c1 -3.3%
CC(C)N(Cc1nc(-c2ccc3c(c2)OCO3)no1)CC1CCC(=O)N1 (centres undefined) -10.1%
CCOC(=O)c1ccc(N=C2SC(C(=O)NC)CC(=O)N2CCc2ccccc2)cc1 (centres undefined) -5.9%
CCCC(NC(=O)c1ccco1)c1nc2ccccc2[nH]1 (centres undefined) 0.23%
CC(C)C(=O)Nc1ccc(C(=O)NNC(=O)c2cccs2)cc1 3.67%
Cc1occc1C(=O)N1CCCc2ccccc21 7.03%
O=C(Cc1cccs1)N/N=C/c1ccc(OCc2ccccc2)cc1 -9.96%
COc1cc2c3c(c1)/C(=C1/SC(=S)NC1=O)C(=O)N3C(C)(C)C=C2C -0.69%
Cc1cccc(-c2nc3c(c(SCC(=O)N4CCOCC4)n2)CCCC3)c1 11.1%
CCNC(=S)N1CCC(c2nc3cc(C)c(C)cc3[nH]2)CC1 -6.72%
CCC(C)c1ccc(NC(=S)NCc2ccccn2)cc1 (centres undefined) -8.32%
CCN(CC)Cc1nc2sc(C)c(C)c2c(=O)[nH]1 0.79%
Cc1cc([N+](=O)[O-])nn1CCCC(=O)Nc1cccnc1Cl -5.84%
CC(=O)Nc1nc(C)c(-c2csc(Nc3ccc(S(N)(=O)=O)cc3)n2)s1 -4.68%
O=C(CSc1nnc(SCc2ccc(Cl)cc2)s1)N/N=C/c1ccccc1Cl -7.13%
Cc1ccnc(SCC(N)=O)n1 -18.6%
COCCn1nnnc1C(c1cc2ccc(OC)cc2[nH]c1=O)N1CCc2ccccc2C1 (centres undefined) 5.71%
COCCOC(=O)C1=C(C)Nc2nc(C)nn2C1c1ccccc1 (centres undefined) 0.85%
O=[N+]([O-])c1ccc(N2CCN(c3ccc(O)cc3)CC2)c(Cl)c1 -8.4%
CCOC(=O)C1=C(CC)OC(N)=C(C#N)C1c1ccc(F)cc1F (centres undefined) -1.24%
COc1cc(OC)cc(-c2nc(=S)n3ccsc3n2)c1 0.8%
COc1ccc(C(=O)CSc2nnc(-c3ccco3)o2)cc1 -6.2%
Cc1cccc(C)c1NC(=O)C1CCCN1C(=O)OC(C)(C)C (centres undefined) -5.32%
O=C(NCc1ccccn1)c1ccc2nc(-c3ccco3)c(-c3ccco3)nc2c1 -0.69%
COC(=O)Cc1ccc(NC(=S)NCc2ccco2)cc1 -2.67%
COc1cccc(N(Cc2nnc3n2CCCCC3)C(=O)Nc2ccccc2F)c1 -3.77%
CC(C)n1c(=S)[nH]c2cc(C(F)(F)F)ccc21 -5.5%
CC(C)Oc1ccc(CCC(=O)NNC(=S)NCc2ccccc2)cc1 -2.85%
COC(=O)c1cccc(NS(C)(=O)=O)c1 2.15%
CCn1c(CNC(=O)c2ccccc2)nnc1SCC(=O)N1CCN(c2ccccc2)CC1 -8.71%
CCOC(=O)C1=C(N)N2C(=O)C(C)SC2=C(C(=O)OCC)C1c1cc(OC)c(OC)c(OC)c1 (centres undefined) 4.66%
CN(C)c1ccc(C=NCCc2ccc(S(N)(=O)=O)cc2)cc1 -3.47%
O=C(NCc1ccccc1Cl)NC(=O)c1csc([N+](=O)[O-])c1 2.74%
Cc1cc(CO)nn1-c1ccc([N+](=O)[O-])cc1 -1.67%
CC1=CC(C)(C)N(C(=O)CSc2nnc(-c3ccccc3)o2)c2ccc(C)cc21 -8.58%
O=C(NCc1cccs1)C(=O)NCC1OCCCN1S(=O)(=O)c1ccc(F)cc1 (centres undefined) -5.51%
Cc1ccc2nc(SCc3cn4c(C)cc(C)nc4n3)[nH]c2c1 -9.49%
Cc1cc(C(=O)OCC(=O)Nc2nnc(C(C)C)s2)c2ccccc2n1 -5.01%
Cc1c(NC(=O)CCC2CCCCC2)cc(C(=O)N2CCOCC2)cc1[N+](=O)[O-] 7.08%
Cc1c(NC(=O)CN2C(=O)C(=O)N(Cc3ccccc3)C2=O)c(=O)n(-c2ccccc2)n1C -6.97%
O=c1[nH][nH]c(=O)c2cc(N3CCCC3)ccc12 0.44%
COC(=O)C1=C(C)N(C)C(=O)NC1c1ccc([N+](=O)[O-])o1 (centres undefined) 4.8%
CCS(=O)(=O)c1ccc(O)c(NC(=O)COc2ccc(Cl)cc2)c1 -5.54%
O=C(Nc1nc(-c2cccnc2)cs1)c1ccccc1F -5.59%
COc1ccccc1NC(=O)C1=C(C)NC(=O)NC1c1ccc(C)s1 (centres undefined) -5.66%
COc1cc(/C=N/NC(=O)c2ccccc2)ccc1OS(=O)(=O)c1ccccc1 -11.2%
Oc1c(C(c2cccs2)N2CCN(c3ccc(F)cc3)CC2)sc2ncnn12 (centres undefined) -6.82%
Cn1c(CSCC(=O)Nc2ccccc2)nnc1SCc1ccccc1 1.33%

From PubChem BioAssay AID1515 (The Scripps Research Institute Molecular Screening Center, 2009)
